Test results from ChEMBL document CHEMBL1157149, “Phosphonate-linked pyrrolo[2,1-c][1,4]benzodiazepine conjugates: synthesis, DNA-binding affinity and cytotoxicity” (2008).
The source made the active and inactive calls. No cut-off for these calls is given here.

Tests used:
[1] = Cytotoxicity against human melanoma cancer cells after 24 hrs by SRB method; format: functional; settings: Melanoma cell
[2] = Cytotoxicity against human CNS cancer cells after 48 hrs by SRB method; settings: Cancer cell lines
[3] = Cytotoxicity against human colon cancer cells after 24 hrs by SRB method; format: functional; settings: Cancer cell lines
[4] = Cytotoxicity against human GURAV cells after 48 hrs by SRB method
[5] = Cytotoxicity against human leukemia cells after 48 hrs by SRB method; settings: Leukemia cell
[6] = Cytotoxicity against human lung cancer cells after 24 hrs by SRB method; format: functional; settings: Cancer cell lines
CCRF-CEM [7] = test: Cytotoxicity against human CCRF-CEM cells after 48 hrs by SRB method; settings: read-out: pLC50 (the source's name) (converted)
A2780 = test: Cytotoxicity against human A2780 cells after 48 hrs by SRB method; settings: A2780, 48 h
DNA = test: Binding affinity to calf thymus DNA assessed as change in thermal stability at pH 7.0 after 18 hrs by thermal denaturation assay; format: nucleic-acid assay; settings: Bos taurus
Method in brief: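 CT-DNA duplex at 100 µM (in phosphate) with ligand at 20 µM (1:5 ligand/DNA molar ratio) in 10 mM sodium phosphate, 1 mM EDTA, pH 7.00; compound added from concentrated MeOH solution. Incubated at 37 °C for 18 h. Absorbance at 260 nm followed while heating at 1 °C/min over 40–90 °C. Tm taken from dA260/dT derivative maxima; ΔTm relative to DNA alone.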

SR = test: Cytotoxicity against human SR cells after 24 hrs by SRB method; format: functional
[8] = Cytotoxicity against human breast cancer cells after 24 hrs by SRB method; format: functional; settings: Cancer cell lines
A549 = test: Cytotoxicity against human A549 cells after 48 hrs by SRB method; settings: A549, 48 h
MOLT-4 = test: Cytotoxicity against human MOLT4 cells after 24 hrs by SRB method; format: functional; settings: MOLT-4, 24 h
COLO 205 = test: Cytotoxicity against human Colo205 cells after 48 hrs by SRB method; settings: COLO 205, 48 h
[9] = Cytotoxicity against human leukemia cells after 24 hrs by SRB method; format: functional; settings: Leukemia cell, read-out: pTGI (converted)
K562 = test: Cytotoxicity against human K562 cells after 48 hrs by SRB method; settings: K562, 48 h
RPMI-8226 = test: Cytotoxicity against human RPMI8226 cells after 24 hrs by SRB method; format: functional; settings: RPMI-8226, 24 h
[10] = target: T1, Type II restriction enzyme BamHI (Bacillus amyloliquefaciens) (UniProt P23940); test: Inhibition of BamH1 assessed as inhibition of pBR322 DNA cleavage
T1 sequence (whole entry): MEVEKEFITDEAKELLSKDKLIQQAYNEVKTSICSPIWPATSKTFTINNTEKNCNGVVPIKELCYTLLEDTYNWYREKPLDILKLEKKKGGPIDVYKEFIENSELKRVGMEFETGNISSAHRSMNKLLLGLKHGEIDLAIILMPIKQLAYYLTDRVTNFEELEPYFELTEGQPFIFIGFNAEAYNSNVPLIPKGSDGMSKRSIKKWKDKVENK
Method in brief: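 PBD stocks were 100 μM in DMSO. Plasmid pBR322 (500 ng, single BamHI site) was preincubated with compound in 16 μL for 16 h at 37 °C. BamHI (20 U) and its buffer were then added to 20 μL, and digestion ran 1 h at 37 °C. Cut and uncut forms were resolved on 1% agarose in TAE (80 V, 2 h) and stained with ethidium bromide.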

KB = test: Cytotoxicity against human KB cells after 48 hrs by SRB method
PC-3 = test: Cytotoxicity against human PC3 cells after 48 hrs by SRB method; settings: PC-3, 48 h
MCF7 = test: Cytotoxicity against human MCF7 cells after 48 hrs by SRB method; settings: MCF7, 48 h
[11] = Cytotoxicity against human renal cancer cells after 24 hrs by SRB method; format: functional; settings: Cancer cell lines
SiHa = test: Cytotoxicity against human SiHa cells after 48 hrs by SRB method
CCRF-CEM [12] = test: Cytotoxicity against human CCRF-CEM cells after 24 hrs by SRB method; format: functional
[13] = Cytotoxicity against human ovarian cancer cells after 24 hrs by SRB method; format: functional; settings: Cancer cell lines
HL-60 = test: Cytotoxicity against human HL60 cells after 48 hrs by SRB method; settings: HL-60, 48 h
[14] = Cytotoxicity against human prostate cancer cells after 24 hrs by SRB method; format: functional; settings: Cancer cell lines
[15] = Cytotoxicity against human DWD cells after 48 hrs by SRB method
[16] = read-out: pLC50 (the source's name) (converted)

CCOP(=O)(CCN1CCN(CCCCCOc2cc3c(cc2OC)C(=O)N2CCC[C@H]2C=N3)CC1)OCC
GI50 [1]: 7.76 µM
CC50 [1, 16]: 81.3 µM
TGI ([1]; read-out: pTGI (converted)): 30.2 µM
GI50 [2]: 3.02 µM
CC50 [2, 16]: 89.1 µM
TGI ([2]; read-out: pTGI (converted)): 30.2 µM
GI50 [3]: 10 µM
CC50 [3, 16]: 93.3 µM
TGI ([3]; read-out: pTGI (converted)): 46.8 µM
GI50 [4]: 0.17 µM
GI50 [5]: 1.95 µM
CC50 [5, 16]: 100 µM
GI50 [6]: 10 µM
CC50 [6, 16]: 100 µM
TGI ([6]; read-out: pTGI (converted)): 45.7 µM
CC50 (CCRF-CEM [7]): > 100 µM
GI50 (A2780): 0.17 µM
ΔTm (DNA): 7.2 °C
GI50 (SR): 1.38 µM
CC50 (SR; [16]): 30.9 µM
TGI (SR; read-out: pTGI (converted)): 4.27 µM
GI50 [8]: 5.62 µM
CC50 [8, 16]: 95.5 µM
TGI ([8]; read-out: pTGI (converted)): 33.1 µM
GI50 (A549): 2.64 µM
GI50 (MOLT-4): 2.14 µM
CC50 (MOLT-4; [16]): > 100 µM
TGI (MOLT-4; read-out: pTGI (converted)): 6.31 µM
GI50 (COLO 205): 1.87 µM
TGI [9]: 12.3 µM
GI50 (K562): 2.34 µM
CC50 (K562; [16]): > 100 µM
TGI (K562; read-out: pTGI): > 100 µM
GI50 (RPMI-8226): 2.29 µM
CC50 (RPMI-8226; [16]): > 100 µM
Activity [10]: Active
GI50 (KB): 1.92 µM
GI50 (PC-3): 1.98 µM
GI50 (MCF7): 2.01 µM
GI50 [11]: 9.77 µM
CC50 [11, 16]: 95.5 µM
TGI ([11]; read-out: pTGI (converted)): 53.7 µM
GI50 (SiHa): 0.21 µM
GI50 (CCRF-CEM [12]): 1.91 µM
GI50 [13]: 13.8 µM
CC50 [13, 16]: 100 µM
TGI ([13]; read-out: pTGI (converted)): 55 µM
GI50 (HL-60): 1.82 µM
CC50 (HL-60; [16]): > 100 µM
TGI (HL-60; read-out: pTGI (converted)): 8.32 µM
GI50 [14]: 17.8 µM
CC50 [14, 16]: 100 µM
TGI ([14]; read-out: pTGI (converted)): 63.1 µM

COc1cc2c(cc1OCCCN1CCN(C)CC1)N=C[C@@H]1CCCN1C2=O
ΔTm (DNA): 6.9 °C

CCOP(=O)(CCCN1CCN(CCCCCOc2cc3c(cc2OC)C(=O)N2CCC[C@H]2C=N3)CC1)OCC
GI50 [4]: 2.18 µM
GI50 (A2780): 2.02 µM
ΔTm (DNA): 10 °C
GI50 [15]: 0.18 µM
GI50 (COLO 205): 2.39 µM
Activity [10]: Active
GI50 (PC-3): 30.5 µM
GI50 (MCF7): 2.21 µM
GI50 (SiHa): 2.46 µM

COc1cc2c(cc1O)N=C[C@@H]1CCCN1C2=O
ΔTm (DNA): 0.7 °C

CCOP(=O)(CCCOc1cc2c(cc1OC)C(=O)N1CCC[C@H]1C=N2)OCC
ΔTm (DNA): 4.5 °C
GI50 [15]: 2.2 µM
GI50 (KB): 2.11 µM
GI50 (MCF7): 2.02 µM
GI50 (SiHa): 2.1 µM

COc1cccc2c1C(=O)c1c(O)c3c(c(O)c1C2=O)C[C@@](O)(C(=O)CO)C[C@@H]3O[C@H]1C[C@H](N)[C@H](O)[C@H](C)O1 [DOXORUBICIN]
GI50 [4]: 0.17 µM
GI50 (A2780): 0.17 µM
GI50 [15]: 0.11 µM
GI50 (COLO 205): 0.14 µM
GI50 (KB): 0.17 µM
GI50 (MCF7): 0.18 µM
GI50 (SiHa): 0.18 µM

CCOP(=O)(CCCN1CCN(CCCOc2cc3c(cc2OC)C(=O)N2CCC[C@H]2C=N3)CC1)OCC
ΔTm (DNA): 9.9 °C
Activity [10]: Active

CCOP(=O)(CCN1CCN(CCCOc2cc3c(cc2OC)C(=O)N2CCC[C@H]2C=N3)CC1)OCC
ΔTm (DNA): 9 °C
Activity [10]: Active

CCOP(=O)(CCCN1CCN(CCCCOc2cc3c(cc2OC)C(=O)N2CCC[C@H]2C=N3)CC1)OCC
ΔTm (DNA): 7.1 °C
